Activity calls are given as the source filed them. The rule behind the calls is not given here.
What was measured:
[1] = Half life in rat at 10 mg/kg, iv; type: ADME, organism-based; parameters: dose 10 mg/kg, route intravenous; details: in vivo
Method in brief: (§1)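 Compound given as single iv dose to mice or rats. Plasma samples prepared by protein precipitation with acetonitrile containing 1 μg/mL internal standard (3:1 v/v). Analysed by UPLC-MS/MS on a C18 reversed-phase column at 40 °C with an acetonitrile–0.05% formic acid gradient. Half-life and AUC (h ng/mL) derived from the plasma levels.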

[2] = AUC in rat at 10 mg/kg, iv; type: ADME, organism-based; parameters: dose 10 mg/kg, route intravenous; details: plasma; method in brief: as §1
[3] = tested on: PC-3; test: Cytotoxicity against human PC3 cells after 72 hrs by WST-1 assay; type: functional, cell-based
Method in brief: (§2)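 Cells seeded at 3×10³/well; next day serially diluted compound added in triplicate; 72 h at 37 °C, 5% CO₂. Viable cells measured with WST-1 reagent (1 h), absorbance 450 nm minus 690 nm reference. IC50 is mean ± SD of at least two experiments run in triplicate. MCF-7 grown in DMEM, PC3 in RPMI, each with 10% serum.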

[4] = tested on: PC-3; test: Antitumor activity against human PC3 cells xenografted in sc dosed rat assessed as tumor regression dose; type: functional
[5] = Toxicity in iv dosed rat assessed as maximum tolerated dose; details: in vivo
[6] = tested on: PC-3; test: Antitumor activity against human PC3 cells xenografted in sc dosed NMRI mouse assessed as tumor regression dose; type: functional
Method in brief: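 1e7 PC3 cells (grown in RPMI + 10% FBS) in PBS/Matrigel 1:1 injected sc into female NMRI nude mice or female NIH-RNU nude rats. Compound dosed iv three times per week. Tumour regression dose recorded. Rat effective doses were estimated from mouse xenografts using a 0.5 mouse-to-rat conversion factor.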

[7] = tested on: MCF7; test: Cytotoxicity against human MCF7 cells after 72 hrs by WST-1 assay; type: functional, cell-based; method in brief: as §2
[8] = Therapeutic index, ratio of MTD in rat to ED50 for antitumor activity against human PC3 cells xenografted in rat; type: cell-based, PC-3; details: in vivo, read-out: TI
Method in brief: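 PC3 human prostate cancer cells (1e7, grown in RPMI + 10% FBS, suspended in PBS + Matrigel) were implanted sc in female nude rats (NIHRNU-M) or nude mice (NMRI/nude), with iv dosing 3×/week. Rat MTD came from a single iv dose. Effective rat doses were estimated from mouse xenografts using a mouse-to-rat conversion factor of 0.5. Index = rat toxic dose / rat effective dose.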

[9] = AUC in rat at 2.5 mg/kg, iv; type: ADME, organism-based; parameters: dose 2.5 mg/kg, route intravenous; details: plasma; method in brief: as §1
[10] = AUC in mouse at 5 mg/kg, iv; type: ADME, organism-based; parameters: dose 5 mg/kg, route intravenous; details: plasma; method in brief: as §1
[11] = Half life in mouse at 5 mg/kg, iv; type: ADME, organism-based; parameters: dose 5 mg/kg, route intravenous; details: in vivo; method in brief: as §1
[12] = Half life in rat at 2.5 mg/kg, iv; type: ADME, organism-based; parameters: dose 2.5 mg/kg, route intravenous; details: in vivo; method in brief: as §1
[13] = tested on: MCF7; test: Cytotoxicity against human MCF7 cells after 72 hrs at 0.5 uM by WST-1 assay; type: functional; details: MCF7, 72 h
[14] = AUC in rat at 5 mg/kg, iv; type: ADME, organism-based; parameters: dose 5 mg/kg, route intravenous; details: plasma; method in brief: as §1
[15] = Half life in rat at 5 mg/kg, iv; type: ADME, organism-based; parameters: dose 5 mg/kg, route intravenous; details: in vivo; method in brief: as §1
[16] = target: Eukaryotic translation initiation factor 2 subunit 1 (Homo sapiens) (UniProt P05198); test: Inhibition of eIF2alpha autophosphorylation in human A2780 cells; type: cell-based
Method in brief: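 MCF-7 (DMEM) and A2780 (RPMI 1640) cells, together with sublines made resistant by culture in rising concentrations of the parent oxindole, were treated with compound for 4 and 24 h respectively. Lysates (20 μg protein) separated by SDS-PAGE and blotted onto nitrocellulose. Phospho-eIF2α read by western blot: milk block, primary antibody overnight at 4 °C, HRP secondary antibody.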

[17] = target: Eukaryotic translation initiation factor 2 subunit 1 (Homo sapiens) (UniProt P05198); test: Induction of eIF2alpha phosphorylation in human MCF7 cells
[18] = tested on: MDA-MB-231; test: Cytotoxicity against human MDA-MB-231 cells; type: functional, cell-based
[19] = tested on: MDA-MB-468; test: Cytotoxicity against human MDA-MB-468 cells; type: functional, cell-based

Eukaryotic translation initiation factor 2 subunit 1 (Homo sapiens), sequence (P05198 whole entry): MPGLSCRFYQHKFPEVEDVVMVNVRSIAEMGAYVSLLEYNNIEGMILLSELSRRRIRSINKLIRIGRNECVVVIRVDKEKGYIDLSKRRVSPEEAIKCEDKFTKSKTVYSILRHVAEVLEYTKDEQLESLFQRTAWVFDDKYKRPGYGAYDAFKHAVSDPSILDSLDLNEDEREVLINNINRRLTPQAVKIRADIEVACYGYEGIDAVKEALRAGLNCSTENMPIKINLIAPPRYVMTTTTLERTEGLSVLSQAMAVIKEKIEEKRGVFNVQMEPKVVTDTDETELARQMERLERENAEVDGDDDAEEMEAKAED

Structure (SMILES) | IC50 ([3]; Homo sapiens, PC-3, 72 h) [nM] | IC50 ([7]; Homo sapiens, MCF7, 72 h) [nM] | other results
COc1ccc2c(c1C)NC(=O)C2(c1ccc(O)cc1)c1ccc(F)cc1 (racemic) | 9 | 6.3 | half-life [1]: 1.5 h; AUC [2]: 3950 ng·h/mL; Activity [4]: <10 mg/kg; MTD [5]: 15 mg/kg; Activity [6]: 10 mg/kg; selectivity ratio [8]: 3
O=C1Nc2c(ccc(F)c2F)C1(CC1CCCCC1)c1ccc(O)cc1 (racemic) | > 1000 | 102 | 
O=C1Nc2c(ccc(F)c2F)C1(Cc1ccccc1)c1ccc(O)cc1 (racemic) | > 1000 | > 1000 | 
O=C1Nc2ccccc2C1(c1ccc(O)cc1)C1CCCCCC1 (racemic) | > 1000 | 247 | 
O=C1Nc2c(ccc(F)c2F)C1(c1ccc(O)cc1)c1cccs1 (racemic) | 0.3 | 82 | AUC [9]: 2630 ng·h/mL; AUC [10]: 395 ng·h/mL; half-life [11]: 0.4 h; half-life [12]: 0.7 h
COc1ccc2c(c1C)NC(=O)C2(c1ccc(O)cc1)C1CCCC1 (racemic) | 111 | 1 | 
O=C1Nc2ccccc2C1(c1ccc(O)cc1)c1ccc(O)cc1 [OXYPHENISATINE] | > 1000 |  | inhibition at 0.5 µM [13]: 73%
O=C1Nc2c(ccc(F)c2F)C1(c1ccc(O)cc1)C1CCCCC1 (stereo in doubt; form 2) |  |  | IC50 ([3]; pc-3): > 1000 nM; IC50 ([7]; mcf7): > 1000 nM
COc1ccc(C2(c3ccc(O)cc3)C(=O)Nc3c2ccc(F)c3F)cc1 (racemic) |  |  | IC50 ([3]; pc-3): 2.2 nM; IC50 ([7]; mcf7): 6.3 nM
CCCC1(c2ccc(O)cc2)C(=O)Nc2c1ccc(F)c2F (racemic) | > 1000 | > 1000 | 
Cc1ccc2c(c1C)NC(=O)C2(c1ccc(O)cc1)C1CCCCCC1 (racemic) | > 1000 | 19 | 
O=C1Nc2c(ccc(F)c2F)C1(c1ccccc1)c1ccc(O)cc1 (racemic) | 8.9 | 7.1 | 
O=C1Nc2c(ccc(F)c2F)C1(c1ccc(O)cc1)C1CCCCC1 (racemic) |  |  | IC50 ([3]; pc-3): 32 nM; AUC [14]: 1350 ng·h/mL; Activity [4]: <10 mg/kg; AUC [10]: 3550 ng·h/mL; MTD [5]: 10 mg/kg; half-life [11]: 1.6 h; Activity [6]: 10 mg/kg; half-life [15]: 1.1 h; IC50 ([7]; mcf7): 13 nM; selectivity ratio [8]: 2
COc1ccc(C2(c3ccc(O)cc3)C(=O)Nc3c2ccc(F)c3F)cc1 (stereo in doubt; form 1) |  |  | IC50 ([3]; pc-3): 2 nM; IC50 ([7]; mcf7): 2.1 nM
CCCCCC1(c2ccc(O)cc2)C(=O)Nc2c1ccc(F)c2F (racemic) | 1.1 | 96 | 
COc1ccc2c(c1C)NC(=O)C2(c1ccc(O)cc1)C1CCCCCC1 (racemic) | 12 | 4.7 | inhibition [16]: inactive; half-life [1]: 1.5 h; AUC [2]: 5760 ng·h/mL; Activity [4]: 10 mg/kg; MTD [5]: 70 mg/kg; Activity [6]: 20 mg/kg; induction [17]: inactive; selectivity ratio [8]: 7
Cc1cc(F)cc2c1NC(=O)C2(c1ccc(O)cc1)C1CCCCCC1 (racemic) | > 1000 | > 1000 | 
Cc1cc(C)c2c(c1)C(c1ccc(O)cc1)(c1ccc(F)cc1)C(=O)N2 (racemic) | 209 | 40 | 
Cc1c(F)ccc2c1NC(=O)C2(c1ccc(O)cc1)C1CCCCCC1 (racemic) | 30 | 20 | 
COc1ccc2c(c1C)NC(=O)C2(c1ccc(O)cc1)C1CCCCC1 (racemic) | 28 | 14 | 
O=C1Nc2c(C(F)(F)F)cccc2C1(c1ccc(O)cc1)C1CCCCCC1 (racemic) | 91 | 9.7 | Activity [4]: >20 mg/kg; MTD [5]: 40 mg/kg; Activity [6]: 20 mg/kg; selectivity ratio [8]: 4
COc1ccc2c(c1C)NC(=O)[C@]2(c1ccc(O)cc1)C1CCCCCC1 | 2 | 0.48 | 

Structure (SMILES) | IC50 ([3]; Homo sapiens, PC-3, 72 h) [nM] | IC50 ([7]; Homo sapiens, MCF7, 72 h) [nM] | other results
O=C1Nc2c(ccc(F)c2F)C1(c1ccc(O)cc1)c1ccc(F)cc1 (racemic) | 8.6 | 2.6 | AUC [9]: 2530 ng·h/mL; Activity [4]: <2.5 mg/kg; AUC [10]: 1910 ng·h/mL; MTD [5]: 2.5 mg/kg; half-life [11]: 2.1 h; Activity [6]: 2.5 mg/kg; half-life [12]: 0.8 h; selectivity ratio [8]: 2
O=C1Nc2c(ccc(F)c2F)C1(c1ccc(O)cc1)c1ccc(O)cc1 | 699 | 20 | IC50 [18]: > 3000 nM; AUC [10]: 6770 ng·h/mL; MTD [5]: 1 mg/kg; half-life [11]: 1.7 h; Activity [6]: 5 mg/kg; IC50 [19]: 20 nM; selectivity ratio [8]: 0.4
Cc1ccc2c(c1Cl)NC(=O)C2(c1ccc(O)cc1)C1CCCCCC1 (racemic) | 17 | 2.8 | 
CCCCCOc1ccc(C2(c3ccc(O)cc3)C(=O)Nc3c2ccc(F)c3F)cc1 (racemic) | > 1000 | > 1000 | 
O=C1Nc2c(ccc(F)c2F)C1(c1ccc(O)cc1)C1CCCC1 (racemic) | 8.2 | 12 | AUC [9]: 2400 ng·h/mL; AUC [10]: 1850 ng·h/mL; half-life [11]: 3.7 h; half-life [12]: 1.1 h
O=C1Nc2c(C(F)(F)F)cccc2C1(c1ccc(O)cc1)n1ccnc1 (racemic) | > 1000 | > 1000 | inhibition [16]: inactive; induction [17]: inactive
COc1ccc(C2(c3cccc(O)c3)C(=O)Nc3c2ccc(F)c3F)cc1 (racemic) | 145 | 196 | 
COc1ccc2c(c1C)NC(=O)[C@@]2(c1ccc(O)cc1)C1CCCCCC1 | > 1000 | > 1000 | 
O=C1Nc2c(ccc(F)c2F)C1(c1ccc(O)cc1)c1ccc(F)c(F)c1 (racemic) | 19 | 7.8 | 
Cc1cc(C)c2c(c1)C(c1ccc(O)cc1)(C1CCCCCC1)C(=O)N2 (racemic) | > 1000 | > 1000 | 
Cc1cccc2c1NC(=O)C2(c1ccc(O)cc1)C1CCCCCC1 (racemic) | > 1000 | > 1000 | 
CCOc1ccc(C2(c3ccc(O)cc3)C(=O)Nc3c2ccc(F)c3F)cc1 (racemic) | 24 | 11 | 
Cc1ccc(C2(c3ccc(O)cc3)C(=O)Nc3c2ccc(F)c3F)cc1 (racemic) | 0.8 | 1.7 | 
COc1ccc(C2(c3ccc(O)cc3)C(=O)Nc3c2ccc(F)c3F)cc1 (stereo in doubt; form 2) |  |  | IC50 ([3]; pc-3): > 1000 nM; IC50 ([7]; mcf7): > 1000 nM
O=C1Nc2c(ccc(F)c2F)C1(c1ccc(O)cc1)c1cccnc1 (racemic) | > 1000 | 63 | 
O=C1Nc2c(ccc(F)c2F)C1(c1ccncc1)c1ccc(O)cc1 (racemic) | 110 | 37 | 
O=C1Nc2c(ccc(F)c2F)C1(c1ccc(O)cc1)C1CCCCCC1 (racemic) | 12 | 1.2 | AUC [14]: 2290 ng·h/mL; AUC [10]: 694 ng·h/mL; MTD [5]: > 40 mg/kg; half-life [11]: 1.3 h; Activity [6]: 10 mg/kg; half-life [15]: 2.1 h; selectivity ratio [8]: 8
O=C1Nc2ccccc2C1(c1ccc(O)cc1)c1ccc(F)cc1 (racemic) | > 1000 | 28 | 
CCCOc1ccc(C2(c3ccc(O)cc3)C(=O)Nc3c2ccc(F)c3F)cc1 (racemic) | > 1000 | 356 | 
O=C1Nc2c(ccc(F)c2F)C1(c1ccc(O)cc1)C1CCCCC1 (stereo in doubt; form 1) |  |  | IC50 ([3]; pc-3): 9.2 nM; IC50 ([7]; mcf7): 18 nM
Cc1c(Cl)ccc2c1NC(=O)C2(c1ccc(O)cc1)C1CCCCCC1 (racemic) | 150 | 51 | 
O=C1Nc2c(ccc(F)c2F)C1(c1ccc(O)cc1)C1CCCCCCC1 (racemic) | > 1000 | > 1000 | 

From ChEMBL document CHEMBL1255220, “Synthesis and antitumor effect in vitro and in vivo of substituted 1,3-dihydroindole-2-ones” (J Med Chem, 2010)
